In one assay the test system is K562. As to the kind of experiment: Cytotoxicity against human K562 cells assessed as cell growth inhibition at 100 uM by MTT assay. In kind it is functional. The conditions noted are these: read-out: GI. The method in brief: (§1)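 Single-dose screen at 100 μM; percent growth reduction determined by MTT-based cell viability assay. Cancer lines MCF-7 (breast), HeLa (cervix) and K-562 (bone marrow lymphoblast) run alongside normal baby hamster kidney BHK-21 cells.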
(Tetrazolium assays rely on reduction of a dye to a coloured formazan, in cell work by metabolically active cells.)

A further assay deals with HeLa. Briefly: Cytotoxicity against human HeLa cells assessed as cell growth inhibition at 100 uM by MTT assay. In kind it is functional. The conditions noted are these: read-out: GI. The method in brief:
as §1

Another assay is filed under the species Homo sapiens. As to the kind of experiment: Selectivity index, ratio of IC50 for human TNAP to IC50 for human IAP.

Turning to `Cc1cc(C)n(C(=O)c2ccncc2)n1`, the inhibition of growth at 100 µM with K562 was 25.3%; with HeLa it was 69.7%.
Taken in the same sequence, the figures for `Cc1ccc(Oc2c(C)nn(C(=O)c3ccc(Cl)cc3)c2C)cc1` were 88.8% and 43.9%.
Consider `Cc1cc(C)n(C(=O)c2ccc(N)cc2)n1`, for which the inhibition of growth at 100 µM with K562 turned out to be 29.2%; in the assay on HeLa, 58.3%. The Ratio IC50 in the assay listed under Homo sapiens was found to be 9.
For `Cc1cccc(C(=O)n2nc(C)c(Cl)c2C)c1`, the inhibition of growth at 100 µM in the assay with K562 came out at 63.3%; with HeLa, 75.6%.
For `Cc1n[nH]c(C)c1Oc1ccc2ccccc2c1` the same measures were 67.8% and 54.9%.
As to `Cc1ccc(C(=O)n2[nH]c(C)cc2=O)cc1`, the figures for the inhibition of growth at 100 µM with K562 and in the assay with HeLa were 51.1% and 69.6%, respectively.
As to `Cc1nn(C(=O)c2ccncc2)c(C)c1Cl`, the inhibition of growth at 100 µM is 71.2% in the assay with K562 and 62.9% with HeLa.
Taken in the same sequence, the figures for `Cc1nn(C(=O)c2ccc(N)cc2)c(C)c1Cl` were 52.2% and 63.3%.
Taken in the same sequence, the figures for `Cc1cc(=O)n(C(=O)c2ccc(N)cc2)[nH]1` were 75.4% and 72.5%.
On to `Cc1nn(C(=O)/C=C/c2ccccc2)c(C)c1Cl`, for which the results for the inhibition of growth at 100 µM in the assay with K562 and in the assay with HeLa were 56.5% and 72.5%, respectively.
Consider `Cc1cc(C)n(C(=O)c2ccc(Cl)cc2)n1`, for which the figures for the inhibition of growth at 100 µM in the assay on K562 and in the assay on HeLa were 64.5% and 52.3%, respectively.
As for `Cc1cc(C)n(C(=O)c2ccccc2C)n1`, the inhibition of growth at 100 µM with K562 came out at 60.1%; in the assay with HeLa, 36.2%.
Take `Cc1ccccc1C(=O)n1nc(C)c(Cl)c1C`: the inhibition of growth at 100 µM with K562 stood at 19.2%; in the assay on HeLa it was 71.9%.
On to `Cc1nn(C(=O)c2ccc3ccccc3c2)c(C)c1Cl`, for which the inhibition of growth at 100 µM with K562 worked out at 38.7%; in the assay on HeLa, 66.2%.
Regarding `Cc1cccc(C(=O)n2nc(C)cc2C)c1`, the inhibition of growth at 100 µM in the assay on K562 was 38.1%; in the assay on HeLa, 78.4%.
Taken in the same sequence, the figures for `Cc1nn(C(=O)c2ccc(Cl)cc2)c(C)c1Cl` were 74.3% and 72.5%.
As to `Cc1nn(C(=O)[C@H](C)c2ccc(CC(C)C)cc2)c(C)c1Cl`, the inhibition of growth at 100 µM in the assay on K562 is 47.5%; in the assay with HeLa it was 65.4%.
Take `Cc1cc(C)n(C(=O)c2ccc3ccccc3c2)n1`: the results for the inhibition of growth at 100 µM in the assay with K562 and in the assay with HeLa were 67.3% and 51.1%, respectively.
Turning to `Cc1ccc(Oc2c(C)nn(C(=O)c3ccc(N)cc3)c2C)cc1`, the inhibition of growth at 100 µM stood at 75.1% in the assay on K562 and 62.1% in the assay on HeLa.
On to `Cc1ccc(C(=O)n2nc(C)c(Cl)c2C)cc1`, for which the inhibition of growth at 100 µM with K562 came to 45.2%; in the assay on HeLa, 68.5%.

The values are drawn from ChEMBL document CHEMBL4270558, “Exploration of carboxy pyrazole derivatives: Synthesis, alkaline phosphatase, nucleotide pyrophosphatase/phosphodiesterase and nucleoside triphosphate diphosphohydrolase inhibition studies with potential anticancer profile” (Eur J Med Chem, 2018).
